XiGFP reactiv: reactivates the inactive X chromosome in mouse fibroblasts. XiGFP mouse fibroblasts, % GFP-positive cells imaging, 3 d; cells co-treated with 5-aza-dC sensitizer; scaled so ellipticine positive control = 100%. activation, % at 7.58 µM. hit rate 0.055% among 360,000;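 active = mean normalized replicate activation at least 10% and every replicate at or above 10%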;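 note: 0% = median of on-plate neutral control wells and 100% = ellipticine 6 µM median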
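System: SV40-immortalized XiGFP fibroblast cells, line 68-5-11 / Incubation: 3-day compound exposure, then 15 min fixation at room temperature / Compound: single concentration per compound, delivered by pin transfer / Buffer or medium: DMEM plus 5-aza-dC sensitizer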
ARNT-TACC3 inh: disrupts binding between human ARNT and TACC3; Q9Y6A5; AlphaScreen His-ARNT PAS-B/GST-TACC3 binding, luminescence; TACC3 fragment carries E629A point mutation; inhibition, % at 9.99 µM; hit rate 0.66% among 390,000; AID 623870;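 active = mean inhibition of replicates at least 50% and at least half of replicates each reaching 50%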;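 note: 0% = complete ARNT plus TACC3 wells and 100% = ARNT alone without TACC3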
SR-BI DiI inh: blocks mouse SR-BI lipid uptake from DiI-HDL; hit rate 0.96% among 320,000; ldlA[mSR-BI] CHO cells, DiI-HDL uptake fluorescence, 3 h; inhibition, % at 12.5 µM; Q61009;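 active = mean replicate inhibition of at least 70% and a set share of replicates each scoring 70 or more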;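 note: 0% = median of neutral control wells and 100% = median of positive control wells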
sPLA2-III inh: Blocks human group III sPLA2 activity; Q9NZ20; QFRET BODIPY PC-A2 liposome hydrolysis, fluorescence; inhibition, % at 12.2 µM; hit rate 0.56% among 370,000; AID 743126;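 active = inhibition above mean plus 3 SD of compounds lying within the high and low control bounds, cut at about 19% in these data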;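 note: 0% = median of test compound wells and 100% = no enzyme DMSO wells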
Target sequence (Q9NZ20 whole entry, looked up): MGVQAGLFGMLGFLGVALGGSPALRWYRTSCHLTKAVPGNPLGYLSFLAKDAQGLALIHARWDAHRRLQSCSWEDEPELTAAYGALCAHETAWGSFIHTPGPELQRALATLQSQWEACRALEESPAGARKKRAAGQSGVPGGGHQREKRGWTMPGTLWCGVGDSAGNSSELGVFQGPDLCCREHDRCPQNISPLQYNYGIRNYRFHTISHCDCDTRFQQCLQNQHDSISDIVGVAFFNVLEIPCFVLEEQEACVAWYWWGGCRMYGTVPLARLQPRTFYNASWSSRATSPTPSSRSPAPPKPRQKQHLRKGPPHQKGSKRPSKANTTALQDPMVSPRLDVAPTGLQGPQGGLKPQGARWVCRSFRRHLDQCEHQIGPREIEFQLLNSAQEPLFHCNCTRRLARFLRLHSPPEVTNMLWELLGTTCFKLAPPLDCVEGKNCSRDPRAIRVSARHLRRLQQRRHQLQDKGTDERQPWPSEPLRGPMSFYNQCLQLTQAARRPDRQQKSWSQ
NSD2 inh: NSD2 (human) methyltransferase inhibition; O96028; NSD2 peptide methylation, AlphaScreen, 120 min; inhibition, % at 12.5 µM; hit rate 0.54% among 310,000; in the data active = inhibition above about 50%
SR-BI DiI-HDL act: SR-BI HDL lipid transfer activation. CHO ldlA[mSR-BI] cells, DiI-HDL uptake fluorescence, 3 h; 100 = double the neutral-control signal. activation, % at 12.5 µM. hit rate 0.096% among 320,000. AID 504775;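 active = mean replicate activation of at least 60% and every replicate at or above 60%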;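 note: 0% = median plate neutral-control signal and 100% = twice that signal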
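system = CHO ldlA[mSR-BI] cells, LDL receptor-null, SR-BI overexpressing | medium = Ham's F12 with 0.5% BSA, HEPES 25 mM, pH 7.4 | probe or stimulus = DiI-HDL 10 µg/mL | compound dosing = single-point compound dose | incubation = compound exposure 3 h, 37 °C | technique = DiI fluorescence, bottom read | read-out = cell-associated DiI fluorescence as measure of HDL uptake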
Active calls of the source: *; nt = no result given. This is a sample that favours compounds with a hit; in the whole collection about 2% have one here.

SMILES	XiGFP reactiv	ARNT-TACC3 inh	SR-BI DiI inh	sPLA2-III inh	NSD2 inh	SR-BI DiI-HDL act
CC(C)CCN1C(=O)c2cccc3c(N)ccc(c23)C1=O	99*	-93	5	-113	-60	-5
C[C@H](CO)N1C[C@H](C)[C@H](CN(C)Cc2ccc(C(F)(F)F)cc2)Oc2c(NC(=O)Nc3ccc(C(F)(F)F)cc3)cccc2C1=O	0	-3	nt	nt	nt	nt
CC(Oc1ccc(Cl)cc1Cl)C(=O)Nc1ccc2oc(-c3ccncc3)nc2c1 (centres undefined)	nt	0	78*	7	1	-78
O=C(O)c1ccnc(C(=O)O)c1	nt	57*	2	0	0	-2
CNC(=O)c1cccc(NC(=O)c2cc(-c3ccccc3)nc3c2cnn3C(C)C)c1	0	12	82*	-43	0	-82
CCCNC(=O)N1[C@@H](C#N)[C@@H](c2ccc(-c3cccc(OC)c3)cc2)[C@@H]1CO	0	4	nt	nt	nt	nt
CC(=O)N1CCN(c2ccc(NC(=S)NC(=O)c3ccc(C)c([N+](=O)[O-])c3)cc2)CC1	0	-2	nt	8	3	nt
CCCC#Cc1cnc2c(c1)C(=O)N([C@H](C)CO)C[C@@H](C)[C@H](CN(C)C(=O)c1ccccc1)O2	-1	3	nt	nt	nt	nt
CC1CCC(C(C)C)C(OC(=O)C2=C3c4ccccc4S(=O)(=O)N3CC2)C1 (centres undefined)	nt	-4	71*	-1	0	-71
Clc1cc2cccnc2c2ncccc12	0	106*	-10	19	13	10
O=C(NC(=S)NCc1ccccc1Cl)c1cccs1	0	2	0	-7	-1	0
Cc1noc(C)c1S(=O)(=O)Nc1ccc2c(c1)C(=O)N([C@H](C)CO)C[C@H](C)[C@H](CN(C)Cc1ccccc1)OCCCC[C@@H](C)O2	0	-4	nt	nt	nt	nt
Oc1ccc(/C=N/N2CCCCC2)c(O)c1O	0	14	-37	11	21	37
C/C(CCc1oc2ccccc2c1-c1ccc(C)o1)=N/O	nt	-9	33	-35	0	-33
COC(=O)N1CCN(CCc2ccccc2)CC1	0	0	-12	-1	-2	12
O=C(c1cc(-c2ccccc2Cl)nc2ccccc12)N1CCN(c2ccccc2O)CC1	0	5	13	-2	-2	-13
COC(=O)C(Cc1ccccc1)NC(=O)CNC(=O)c1ccc(Br)cc1 (centres undefined)	0	-1	3	0	0	-3
CCOC(=O)c1ccc(NC2=CC(=O)C(=O)c3ccccc32)cc1	nt	26	40	-11	26	-40
Cc1cccc(C)c1-n1c(C)cc(/C=N\Nc2ccc([N+](=O)[O-])cn2)c1C	nt	11	80*	0	-3	-80
FC(F)(F)c1nnc2ccc(Cl)nn12	0	nt	-8	1	-3	8
Cc1ccc(CCN2CC(C(=O)NCCN3CCCCCC3)CC2=O)cc1 (centres undefined)	nt	15	-11	-1	16	11
COc1cc(-c2ccc3oc(-c4ccsc4)c(C#CC4(O)CCCCC4)c3c2)cc(OC)c1OC	0	nt	76*	2	nt	-76
COc1cc(NC(=O)c2ccc(OCc3c(C)noc3C)c(OC)c2)cc(OC)c1	0	-2	86*	-21	0	-86
CCOc1cc(-c2nc(-c3ccc(OC)cc3)no2)cc(OCC)c1OCC	nt	-2	75*	6	-1	-75
CC1C(=O)N2CCCc3cc(NC(=O)C(=O)NCCN4CCOCC4)cc1c32 (centres undefined)	0	34	9	-5	-1	-9
Cc1cccc(NC(=O)C2CCCN(S(=O)(=O)c3c(C)nn(C)c3C)C2)n1 (centres undefined)	0	nt	nt	-2	nt	nt
CCOc1ccccc1NC(=O)Cn1nnc(C(=O)NCCc2ccc(OCC)c(OCC)c2)c1N	0	3	85*	4	nt	-85
Cc1ccc(-c2cc(C(=O)N/N=C/c3c[nH]c4ccccc34)[nH]n2)cc1	0	-1	89*	-12	-1	-89
O=[N+]([O-])c1cc(F)c2cccnc2c1O	0	70*	nt	2	11	nt
